# Data reported in ChEMBL document CHEMBL1134320, “Structure of protein tyrosine phosphatase 1B in complex with inhibitors bearing two phosphotyrosine mimetics” (J Med Chem, 2001).
# How the values were obtained:
# [1] = molecular target: T1, Tyrosine-protein phosphatase non-receptor type 4 (Homo sapiens) (UniProt P29074); test: Inhibitory activity against Protein tyrosine phosphatase PTPmeg-1 at 500 uM
# T1 sequence (whole entry): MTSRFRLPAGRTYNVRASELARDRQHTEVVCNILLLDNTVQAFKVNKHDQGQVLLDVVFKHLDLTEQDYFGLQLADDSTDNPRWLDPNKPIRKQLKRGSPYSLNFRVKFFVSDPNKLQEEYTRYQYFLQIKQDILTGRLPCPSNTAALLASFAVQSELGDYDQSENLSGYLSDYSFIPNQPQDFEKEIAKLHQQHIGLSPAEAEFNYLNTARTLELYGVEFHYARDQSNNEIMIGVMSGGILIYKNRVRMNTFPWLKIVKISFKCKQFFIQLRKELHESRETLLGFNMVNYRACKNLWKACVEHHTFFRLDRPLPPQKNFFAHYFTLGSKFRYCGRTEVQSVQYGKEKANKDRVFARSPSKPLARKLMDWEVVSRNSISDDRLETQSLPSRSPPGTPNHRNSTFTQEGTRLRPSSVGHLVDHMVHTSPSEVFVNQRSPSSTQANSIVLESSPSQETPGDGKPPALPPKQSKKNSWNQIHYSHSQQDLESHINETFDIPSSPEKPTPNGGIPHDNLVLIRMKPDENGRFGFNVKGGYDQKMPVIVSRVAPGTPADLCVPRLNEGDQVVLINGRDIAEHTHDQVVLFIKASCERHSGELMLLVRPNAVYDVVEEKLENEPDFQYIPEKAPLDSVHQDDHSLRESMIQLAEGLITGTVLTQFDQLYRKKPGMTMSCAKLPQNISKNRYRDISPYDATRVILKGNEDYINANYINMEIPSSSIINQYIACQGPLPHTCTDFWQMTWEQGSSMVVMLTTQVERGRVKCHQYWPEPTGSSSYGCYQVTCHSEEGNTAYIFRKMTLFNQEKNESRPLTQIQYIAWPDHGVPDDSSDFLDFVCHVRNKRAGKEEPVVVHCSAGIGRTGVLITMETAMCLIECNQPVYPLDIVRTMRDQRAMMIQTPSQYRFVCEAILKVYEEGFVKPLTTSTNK
# Method in brief: (§1)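 Percent inhibition was measured at the single inhibitor concentration given in the line, using the FDP fluorogenic substrate at about each enzyme's KM. For CDC25a, flag-tagged protein was made in Sf9 cells (moi 5, 27 °C, 72 h) and purified on anti-flag resin to over 80% purity.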
# [2] = molecular target: T2, M-phase inducer phosphatase 1 (Homo sapiens) (UniProt P30304); test: Inhibitory activity against Protein tyrosine phosphatase cell division cycle 25A at 250 uM; method in brief: as §1
# T2 sequence (whole entry): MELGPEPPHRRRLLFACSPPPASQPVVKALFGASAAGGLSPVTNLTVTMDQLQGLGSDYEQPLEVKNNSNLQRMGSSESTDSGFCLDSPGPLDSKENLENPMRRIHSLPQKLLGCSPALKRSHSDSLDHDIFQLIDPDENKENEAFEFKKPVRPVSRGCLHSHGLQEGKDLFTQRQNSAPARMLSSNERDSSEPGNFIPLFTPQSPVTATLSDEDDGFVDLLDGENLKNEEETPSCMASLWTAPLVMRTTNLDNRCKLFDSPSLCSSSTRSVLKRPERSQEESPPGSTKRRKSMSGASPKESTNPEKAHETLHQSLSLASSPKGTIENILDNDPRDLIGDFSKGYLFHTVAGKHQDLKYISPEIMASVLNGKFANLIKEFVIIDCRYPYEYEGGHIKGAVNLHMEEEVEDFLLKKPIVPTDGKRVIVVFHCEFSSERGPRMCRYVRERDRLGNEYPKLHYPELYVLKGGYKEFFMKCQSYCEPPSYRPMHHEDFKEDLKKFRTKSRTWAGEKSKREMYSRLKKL
# [3] = molecular target: T1, Tyrosine-protein phosphatase non-receptor type 4 (Homo sapiens); test: Inhibitory activity against Protein tyrosine phosphatase PTPmeg-1 at 250 uM; method in brief: as §1
# [4] = molecular target: T1, Tyrosine-protein phosphatase non-receptor type 4 (Homo sapiens); test: Inhibitory activity against Protein tyrosine phosphatase PTPmeg-1 at 380 uM; method in brief: as §1
# [5] = molecular target: T2, M-phase inducer phosphatase 1 (Homo sapiens); test: Inhibitory activity against Protein tyrosine phosphatase cell division cycle 25A at 250 uM
compound,measurement,setting,value
O=P(O)(O)C(F)(F)c1ccc(COc2ccccc2OCc2ccc(C(F)(F)P(=O)(O)O)cc2)cc1,inhibition,[1],30%
O=P(O)(O)C(F)(F)c1ccc(COCCOCc2ccc(C(F)(F)P(=O)(O)O)cc2)cc1,inhibition,[2],13%
same,inhibition,[3],2%
O=P(O)(O)C(F)(F)c1ccc(COc2cccc(OCc3ccc(C(F)(F)P(=O)(O)O)cc3)c2)cc1,inhibition,[4],30%
O=P(O)(O)C(F)(F)c1ccc(CCCCc2ccc(C(F)(F)P(=O)(O)O)cc2)cc1,inhibition,[5],16%
same,inhibition,[3],9%
